Jurkat viability: cytotoxic compounds reducing Jurkat cell viability | inhibition, % at 4 µM | Jurkat E6.1 viability, ATP luminescence, 48 h | 56,000 compounds, 1.2% hits;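 active = inhibition above the mean inhibition of all tested compounds plus 3 SD, cut at about 28% in these data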
M1 ag: M1 muscarinic receptor agonism | CHO-M1 cells, Fluo-4 calcium fluorescence, agonist mode; stronger effect = higher value | B-score at 10 µM | 64,000 compounds, 3% hits;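 active = fluorescence rise, raw or as B-score row- and column-corrected plate score, outside the 99.7% band of its plate's samples, either direction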
hDAT+cocaine: changed human dopamine transporter uptake under cocaine IC80; Q01959; LLC-PK1 hDAT cells, [14C]-dopamine uptake with cocaine IC80; actives deviate in either direction; B-score at 10 µM; 110,000 compounds, 1.3% hits; AID 449768;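 active = Z score or B-score, a plate-position-corrected score, falls beyond the plate's 99.7% confidence bounds, in either direction; inactive = both scores lie inside the 99.7% bounds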;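 also: scored against the spread of the other compound wells on the same plate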
HEK293 NFkB inh: lowers PMA/ionomycin-induced NF-kB signal in HEK293 cells. HEK-293 NF-kB luciferase reporter, luminescence. 62,000 compounds, 0.21% hits. inhibition, % at 3 µM. AID 465;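 active = inhibition above the mean of all tested compounds plus 3 SD, cut at about 40% in these data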;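 also: 0% = stimulated DMSO wells and 100% = 10 µM reference inhibitor 5653914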
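Signal: luciferase luminescence; Material: HEK-293 cells with stable firefly luciferase reporter driven by four HIV NF-kB elements; Probe or stimulus: PMA with ionomycin; Replication: tested once; Times: 1 h compound pretreatment, then 16 h stimulation at 37 °C, 5% CO2; Benchmarks: DMSO and 10 µM reference inhibitor; Evaluation: per-plate % inhibition versus controls.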
M1 antag: blocks the rat M1 muscarinic receptor response to acetylcholine; P08482; CHO-M1 cells, Fluo-4 calcium, ACh EC80 antagonist mode; stronger effect = lower value; B-score at 10 µM; 64,000 compounds, 3.4% hits;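 active = calcium fluorescence response, raw or row-and-column corrected B-score, differing from the plate sample mean either way at a set confidence level, mostly lower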
Target sequence (P08482 whole entry, looked up): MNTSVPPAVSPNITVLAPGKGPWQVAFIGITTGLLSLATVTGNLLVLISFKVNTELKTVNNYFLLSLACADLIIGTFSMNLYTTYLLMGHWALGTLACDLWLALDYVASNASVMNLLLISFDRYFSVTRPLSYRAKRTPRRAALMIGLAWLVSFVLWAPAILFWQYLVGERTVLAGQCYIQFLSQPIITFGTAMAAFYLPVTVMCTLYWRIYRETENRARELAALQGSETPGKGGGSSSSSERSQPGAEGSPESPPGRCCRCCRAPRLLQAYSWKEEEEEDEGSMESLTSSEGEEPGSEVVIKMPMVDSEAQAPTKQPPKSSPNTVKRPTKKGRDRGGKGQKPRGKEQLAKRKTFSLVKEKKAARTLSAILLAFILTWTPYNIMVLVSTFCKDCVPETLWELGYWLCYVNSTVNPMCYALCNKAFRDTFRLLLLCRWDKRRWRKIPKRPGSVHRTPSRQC
D1 allo mod: allosterically modulates the human D1 dopamine receptor. P21728. HEK293 D1, CRE-luciferase, dopamine EC30 potentiation; actives deviate in either direction. B-score at 10 µM. 58,000 compounds, 5.9% hits. AID 641;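 active = luminescence count or its row- and column-corrected plate score outside the 99.7% band of the plate's sample wells, on either side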
D1 mod confirm: confirmation of human D1 dopamine receptor allosteric modulators; shares compounds with D1 allo mod; HEK293 D1 CRE-luciferase, dopamine EC30 potentiation; stronger effect = higher value; luminescence at 10 µM; 2,200 compounds, 88% hits;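 active = luminescence in either of two replicates above the same-plate mean plus 3 SD of the low-dose dopamine control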
D1 no dopamine: D1 (human) signaling in absence of dopamine. shares compounds with D1 allo mod. HEK293 D1 CRE-luciferase, luminescence, no dopamine; stronger effect = higher value. luminescence at 10 µM. 1,900 compounds, 0.8% hits; in the data active = luminescence above about 3900
Isoprot counter: counter-screen for D1 modulators: isoproterenol response in HEK293 cells | shares compounds with D1 allo mod | HEK293 D1 CRE-luciferase, isoproterenol EC30 counter-screen | calls only at 10 µM | 2,200 compounds, 63% hits | AID 647;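 active = luminescence in either replicate above plate mean of wells with a partly effective reference agonist dose plus 3 SD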;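 also: isoproterenol raises cAMP through native beta-adrenoceptor Gs so signal bypasses D1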
Starred values were filed as active, the others as inactive; i = inactive; · = no result given; + = active, no number. Shown are actives, neighbours in structure and some others; about 7.6% of the full set was active somewhere.

SMILES | Jurkat viability | M1 ag | hDAT+cocaine | HEK293 NFkB inh | M1 antag | D1 allo mod | D1 mod confirm | D1 no dopamine | Isoprot counter
CC(C)OC(=O)CSc1nnc(-c2cnccn2)n1-c1ccc(Cl)cc1 | 2 | -0.66 | -1.5 | 21 | 0.3 | 3.4* | 11484* | 1664 | i
COc1ccc(-c2csc(NC(=O)CC(C)C)n2)cc1 | · | · | -1.7 | · | · | · | · | · | ·
CC(=O)C(C)Oc1ccc2c3c(c(=O)oc2c1)CCCCC3 (stereo not drawn) | -2 | -0.6 | -0.042 | -24 | -0.29 | 1.5 | · | · | ·
Cc1cc(-c2ccccc2)nc2cc(C(N)=O)nn12 | -2 | 0.45 | -0.064 | 9 | -1.3 | 9.4* | 9500* | 1480 | +
CCOC(=O)COc1ccc(S(=O)(=O)Nc2ccc3c(c2)OCO3)cc1 | 7 | -0.63 | -0.57 | 12 | 0.19 | 1.1 | · | · | ·
COc1ccc2c(c1)c1ncn(Cc3ccco3)c(=O)c1n2C | 4 | 1.2 | 0.044 | 20 | -0.0012 | 7.5* | 12892* | 1532 | +
CCNc1nc2c(c(=O)n(Cc3ccccc3)c(=O)n2C)n1Cc1ccccc1 | 0 | 0.61 | 3* | 22 | 0.67 | 4.4* | 8220* | 1508 | +
CCOc1ccc(C2CC(=O)c3c([nH]c(C(=O)OC)c3C)C2)cc1OC (stereo not drawn) | · | -0.13 | 0.5 | 8 | -0.15 | -0.88 | · | · | ·
CCOC(=O)NC(=O)CN1C(=O)NC(C)(c2ccccc2)C1=O (stereo not drawn) | 7 | -0.073 | -0.6 | 7 | 2.1* | 4.4* | 5048 | 704 | i
CCOC(=O)c1nc(-c2ccccc2)oc1N(C)C | 10 | 0.32 | -0.6 | 7 | 0.57 | 4* | 9692* | 1608 | i
CCCC(=O)Nc1ccc(C(=O)N/N=C2\CC(=O)CC(C)(C)C2)cc1 | · | · | -0.13 | · | · | · | · | · | ·
CNC(=O)c1ccsc1NC(=O)c1ccc(Cl)s1 | 1 | 0.61 | -0.16 | -12 | -0.027 | 4.9* | 16692* | 1816 | +
CN(C(=O)c1ccc2c(=O)n3c(nc2c1)CCCCC3)c1ccccc1 | 5 | 0.65 | -0.56 | 13 | 0.21 | -0.69 | · | · | ·
Cc1oc2ccc(OCC(N)=O)cc2c1C(=O)OC(C)C | 0 | -0.092 | -0.43 | 7 | 1.6 | 4.6* | 6628* | 1556 | i
COc1ccc(C(=O)Nc2ccncc2)cc1OC | 4 | -0.16 | 0.042 | 14 | 0.23 | 13* | 20440* | · | +
COc1ccc(-c2nc3cccc(C)n3c2NCc2ccco2)cc1OC | 2 | 0.8 | -0.012 | 4 | -0.18 | -0.2 | · | · | ·
COC(=O)CSc1nc(C)cc(Oc2ccccc2)n1 | 9 | -0.51 | 0.43 | 18 | 0.0019 | 12* | 13148* | · | +
Cc1ccccc1C(=O)NC(C)C(c1cccs1)N1CCOCC1 (stereo not drawn) | · | · | 0.066 | · | · | · | · | · | ·
O=C(COc1ccc(OCc2ccccc2)cc1)NC1CCOC1=O (stereo not drawn) | 1 | -0.83 | 0.098 | 4 | 0.21 | 0.36 | · | · | ·
O=C(NNC(=O)c1ccccc1-n1cccc1)c1ccc(Cl)cc1Cl | · | · | 0.61 | · | · | · | · | · | ·
CCn1c(SCC(=O)OC)nc2sc3c(c2c1=O)CCC3 | · | -0.36 | -0.23 | · | -1.1 | 16* | 16808* | 1576 | +
CCCCC(=O)NCCNC(=O)c1cc(OCC(F)(F)F)ccc1OCC(F)(F)F | · | · | -1 | · | · | · | · | · | ·
c1cc(-c2nnc3sc(C4CCCCC4)nn23)ccn1 | · | -1.2 | -0.86 | · | 0.51 | · | · | · | ·
COc1cc2c(C(=O)NCc3ccc(C)o3)cn(CC(C)C)c(=O)c2cc1OC | 0 | 0.041 | 0.25 | 5 | 0.23 | -0.00059 | · | · | ·
CCOC(=O)c1sc(NC(=O)CCn2nnc3ccccc32)c(C(=O)OCC)c1C | -2 | -0.27 | · | 3 | 0.27 | · | · | · | ·
SMILES | Jurkat viability | M1 ag | hDAT+cocaine | HEK293 NFkB inh | M1 antag | D1 allo mod | D1 mod confirm | D1 no dopamine | Isoprot counter
CCCc1nc2oc3c(NCC4CCCO4)ncnc3c2c2c1COC(C)(C)C2 (stereo not drawn) | 4 | · | 1.4 | 17 | · | 15* | 19660* | · | +
NC(=O)c1cc(-c2ccccc2)nc(N2CCCCCC2)n1 | 2 | 0.11 | 0.24 | 9 | 1 | 2.7* | 6540* | 1320 | i
Cc1cccc(Nc2nc3c(c(=O)n(C)c(=O)n3C)n2Cc2ccccc2)c1 | -3 | -0.022 | 0.59 | 18 | 0.031 | 22* | 12460* | 1376 | +
Nc1c(S(=O)(=O)c2cccs2)c2nc3ccccc3nc2n1CC1CCCO1 (stereo not drawn) | -3 | 0.72 | -0.51 | 22 | -0.086 | 5.9* | 12068* | 1576 | +
O=C(Cn1cccc1C(=O)c1ccccc1)NCc1cccnc1 | -1 | -0.15 | -0.0085 | 26 | 0.14 | · | · | · | ·
N#CC(C(=O)OCc1ccccc1)c1nc2ccccc2nc1N1CCOCC1 (stereo not drawn) | -2 | 0.36 | 0.32 | 14 | -0.98 | 0.75 | · | · | ·
NC(=O)c1cc2ccc(O)cc2oc1=Nc1ccccc1 | 11 | 0.76 | -0.83 | 2 | 0.65 | 5.1* | 5036 | 1960 | i
CSc1oc(-c2ccco2)nc1S(=O)(=O)c1ccc(Br)cc1 | -6 | 0.098 | -0.45 | 6 | -0.1 | 4* | 15096* | 1696 | i
Nc1nc(SCC(=O)C23CC4CC(CC(C4)C2)C3)n[nH]1 | 1 | 2.1 | -0.088 | -8 | -0.52 | 5.3* | 8548* | · | i
O=C(Nc1cccc(Br)c1)c1ccc(Cl)c(S(=O)(=O)N2CCOCC2)c1 | · | · | 0.16 | · | · | · | · | · | ·
COc1c(C)cccc1C(=O)Nc1ccc(N2CCOCC2)c(Cl)c1 | · | · | 0.52 | · | · | · | · | · | ·
Cc1cc(NC(=O)CSCCO)no1 | · | · | -0.21 | · | · | · | · | · | ·
Cc1nn(-c2ccccc2)c2c1/C(=N/O)CC(C)(C)C2 | -6 | 0.33 | · | 15 | 0.62 | 12* | 11596* | 1584 | +
Cc1cc(Nc2ccc(C)c(Br)c2)n2nc(C)nc2n1 | -1 | 1.1 | -1 | -3 | -1 | 2.8* | 7632 | 1564 | i
O=C(c1ccco1)N1CCN(S(=O)(=O)c2ccc(Cl)s2)CC1 | · | · | 0.14 | · | · | · | · | · | ·
CCOc1ccc(-c2noc(CCC(=O)NC)n2)cc1OCC | -1 | · | -0.49 | -2 | · | 12* | 19240* | 1568 | +
COc1ccc(C(=O)Nc2ccc3oc(Cc4ccc(Cl)cc4)nc3c2)cc1OC | · | · | 0.99 | · | · | · | · | · | ·
Cc1ccc(C)c(Cn2c(=O)c3c(nc4n3CCN4Cc3ccco3)n(C)c2=O)c1 | 2 | -0.58 | · | 22 | 1.6 | 0.19 | · | · | ·

Screening data: PubChem, several laboratories
